Published values gathered from unrelated publications.
Compare with care: the assays were run in different laboratories.
Target: Mitogen-activated protein kinase kinase kinase 14 (MAP3K14, Homo sapiens, UniProt Q99558)

| Compound | effect on | mode | method | concentration | endpoint | value |
| --- | --- | --- | --- | --- | --- | --- |
| Nc1ncc(-c2nc(N3CCOCC3)nc(N3CCOCC3)n2)c(C(F)F)n1 | binding | – | competition with immobilised ligand | 10 µM | remaining binding | 70% |
| O=c1[nH]c2ccccc2n1C1CCN(Cc2ccc(-c3[nH]c4cc5ncnc5cc4nc3-c3ccccc3)cc2)CC1 | cell-free assay | – | – | 0.5 µM | remaining signal | 96.8% |
| N#CC1(c2ccccn2)CCN(Cc2cc(C(=O)O)c(=O)n3ccccc23)CC1 | cell-free assay | – | competition with immobilised ligand | 1 µM | remaining binding | 73% |
| COc1ncccc1-c1cnn2ccc(N3CCN(C(=O)OC(C)C)CC3)nc12 | binding | – | competition with immobilised ligand | 1 µM | remaining binding | 100% |
| Cn1cc(-c2cc(F)cc(N3CCn4c(cc5c4CCCC5)C3=O)c2CO)cc(Nc2ccc(N3CCN(C4COC4)CC3)cn2)c1=O | enzyme activity | inhibitor | – | 0.1 µM | inhibition | 6% |
| Cn1cncc1[C@](O)(COc1ccc(C#N)cc1-c1ccc(OC(F)(F)F)cc1)c1ccc(C#N)cc1 | cell-free assay | – | competition with immobilised ligand | 1 µM | remaining binding | 88% |
| Cn1cc(-c2cccc(N3CCc4c(sc5c4CC(C)(C)C5)C3=O)c2CO)cc(Nc2ccncn2)c1=O | enzyme activity | inhibitor | – | 1 µM | inhibition | -3% |
| CC(C)(C)c1cc(C=C(C#N)C#N)cc(Br)c1O | enzyme activity | inhibitor | – | 0.5 µM | remaining activity | 97.3% |
